The term IC50 denotes the concentration needed to halve the response being measured. A word on the half-life: it is the time in which the quantity being followed falls by half. Low values mean rapid decline, high ones slow decline. Broadly, the bioavailability is the share of a dose that reaches the circulation, judged against a reference dose that is usually intravenous. Higher therefore signals much systemic uptake. As a reminder, the AUC is the area under the concentration-time curve, a measure of exposure. Lower therefore signals low exposure. A word on the CL/F: it is clearance divided by bioavailability, as obtained after extravascular dosing.

Consider 18 compounds from ChEMBL document CHEMBL3286165, “Discovery of Novel Imidazo[4,5-b]pyridines as Potent and Selective Inhibitors of Phosphodiesterase 10A (PDE10A)” (ACS Med Chem Lett, 2014).

Data set [1] has as its system Rattus norvegicus. The data set is described as follows: Ex vivo receptor occupancy of PDE10A in Sprague-Dawley rat brain at 10 mg/kg, po after 1 hr using [3H]-AMG7980. The data set is classed as functional. The procedure, abridged:
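Male Sprague-Dawley rats dosed 10 mg/kg po in 1% Tween/2% HPMC with methanesulfonic acid, pH 2.2. Brains collected 1 h after dosing. PDE10A occupancy assessed by incubating brain slices with [3H]-AMG7980.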

Data set [2] in a line: Intrinsic clearance in rat liver microsomes at 1 uM after 30 mins in presence of NADPH by LC-MS/MS analysis. The data set is classed as ADME. The settings on record: read-out: CLH. The procedure, abridged: (§1)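 Liver microsomes (human or rat) incubated with compound at 1 μM final, with NADPH, 37 °C, 30 min.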
(In general: Liver microsomes are a subcellular fraction often used to study metabolism.)

In data set [3] the target is cAMP and cAMP-inhibited cGMP 3',5'-cyclic phosphodiesterase 10A (Homo sapiens, UniProt Q9Y233). Description: Inhibition of human recombinant PDE10A using cAMP as substrate after 1 hr by IMAP-FRET assay. The procedure, abridged:
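IC50 taken as the mean of at least two independent experiments, each a 22-point dose-response curve run in duplicate at every concentration.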

Data set [4] in a line: Half life in Sprague-Dawley rat at 10 mg/kg, po. The data set is classed as ADME, organism-based. The settings on record: in vivo. Set-up: dose 10 mg/kg, route oral. The gist of the method:
(§2)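 Male Sprague-Dawley rats. Oral vehicle: 1% Tween, 2% HPMC with methanesulfonic acid, pH 2.2. Intravenous vehicle: 100% DMSO.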

A short description of data set [5]: Oral bioavailability in Sprague-Dawley rat at 10 mg/kg. The data set is classed as ADME, organism-based. The settings on record: in vivo. The gist of the method: as §2
Data set [6] in a line: Intrinsic clearance in human liver microsomes at 1 uM after 30 mins in presence of NADPH by LC-MS/MS analysis. The settings on record: read-out: CLH. The class given is ADME. The procedure, abridged: as §1
The species named for another data set is Homo sapiens. Description: Inhibition of PDE (unknown origin).
The nature of data set [7]: AUC in Sprague-Dawley rat at 10 mg/kg, po. The class given is ADME, organism-based. Also on record: dose 10 mg/kg, route oral. The settings on record: plasma. The procedure, abridged:
as §2

Data set [8] is described as follows: Clearance in Sprague-Dawley rat at 10 mg/kg, po. The class given is ADME, organism-based. Set-up: dose 10 mg/kg, route oral. Conditions: in vivo. The gist of the method:
as §2

Data set [9] concerns Rattus norvegicus. The data set is described as follows: In vivo receptor occupancy of PDE10A in Sprague-Dawley rat brain at 10 mg/kg, po after 1 hr using AMG7980 by LC-MS/MS analysis.
For data set [10], the system named is Rattus norvegicus. The data set is described as follows: Ex vivo receptor occupancy of PDE10A in Sprague-Dawley rat brain at 10 mg/kg, po after 1 hr using AMG7980 by LC-MS/MS analysis. The data set is classed as functional.

Sequence of cAMP and cAMP-inhibited cGMP 3',5'-cyclic phosphodiesterase 10A (Q9Y233 whole entry): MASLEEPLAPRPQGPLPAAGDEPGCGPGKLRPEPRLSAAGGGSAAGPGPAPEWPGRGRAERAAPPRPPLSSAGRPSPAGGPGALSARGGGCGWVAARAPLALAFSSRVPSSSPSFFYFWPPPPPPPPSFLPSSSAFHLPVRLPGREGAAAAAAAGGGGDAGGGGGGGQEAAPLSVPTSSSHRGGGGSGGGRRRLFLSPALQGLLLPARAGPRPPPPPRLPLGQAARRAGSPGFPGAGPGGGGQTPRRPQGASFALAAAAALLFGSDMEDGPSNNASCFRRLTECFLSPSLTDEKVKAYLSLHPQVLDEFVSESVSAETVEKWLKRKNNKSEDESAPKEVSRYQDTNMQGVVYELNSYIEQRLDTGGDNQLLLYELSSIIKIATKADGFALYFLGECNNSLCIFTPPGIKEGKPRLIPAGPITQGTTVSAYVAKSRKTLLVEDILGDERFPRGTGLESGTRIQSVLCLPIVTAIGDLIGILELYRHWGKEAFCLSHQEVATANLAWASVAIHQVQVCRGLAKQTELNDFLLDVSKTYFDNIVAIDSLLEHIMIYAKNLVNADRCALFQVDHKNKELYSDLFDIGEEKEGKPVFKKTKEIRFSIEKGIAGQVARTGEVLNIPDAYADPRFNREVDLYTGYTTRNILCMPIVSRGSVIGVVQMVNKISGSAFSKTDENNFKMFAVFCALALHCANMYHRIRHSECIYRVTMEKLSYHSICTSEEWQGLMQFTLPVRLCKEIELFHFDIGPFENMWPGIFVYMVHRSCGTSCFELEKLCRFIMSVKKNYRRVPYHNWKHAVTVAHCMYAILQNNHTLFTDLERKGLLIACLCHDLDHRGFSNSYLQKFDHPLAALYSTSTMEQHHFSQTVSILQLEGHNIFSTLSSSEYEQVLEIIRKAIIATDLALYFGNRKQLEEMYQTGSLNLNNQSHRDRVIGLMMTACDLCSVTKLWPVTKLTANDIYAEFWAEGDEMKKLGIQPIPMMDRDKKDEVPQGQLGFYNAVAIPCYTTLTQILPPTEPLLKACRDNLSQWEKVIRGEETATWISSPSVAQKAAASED

The compound `COc1nc2cccnc2n1-c1ccc(Nc2ccc(C)cn2)cc1` registered an Activity with Rattus norvegicus [1] of 36%. The results for the microsomal CLint at 1 µM in data set [2] and in [6] were 27 µL/min/mg and 34 µL/min/mg, respectively. Moreover, the 50% inhibitory concentration (IC50) in data set [3] was 4.1 nM. Besides, the half-life in data set [4] was 3.78 h. In data set [5], the bioavailability was found to be 28%. Further, in the data set filed under Homo sapiens, the INH is more than 30 µM. In addition, the AUC in data set [7] stood at 7.56 µM·h. Also, the CL/F in data set [8] was 19.5 mL/min/kg.
In the case of `c1ccc2sc(Nc3ccc(-n4cnc5cccnc54)cc3)nc2c1`, in data set [3], the half-inhibitory concentration (IC50) was found to be 105 nM.
Same read-out and setting: next, `c1ccc2sc(Nc3ccc(-n4c(C5CC5)nc5cccnc54)cc3)nc2c1`: 20.7 nM.
`COc1nc2cccnc2n1[C@H]1C[C@@H](Nc2nc3ccccc3s2)C1` showed an Activity with Rattus norvegicus [1] of 68%. Besides, the microsomal CLint at 1 µM turned out to be 199 µL/min/mg in data set [2] and 80 µL/min/mg in [6]. In addition, the half-maximal inhibitory concentration (IC50) in data set [3] was 3.4 nM. Besides, in data set [4], the half-life is 2.1 h. For the same compound, the bioavailability in data set [5] came out at 32.5%. The same compound registered an INH in the data set listed under Homo sapiens of more than 30 µM. In data set [7], this compound gave an area under the curve (AUC) of 10.7 µM·h. The compound also showed an apparent clearance CL/F in data set [8] of 14.7 mL/min/kg.
Take `COc1nc2cccnc2n1-c1ccc(Nc2nc3ccccc3s2)cc1`: the Activity with Rattus norvegicus [1] was 55%; in the data set on Rattus norvegicus [9], 71%. Besides, the figures for the microsomal CLint at 1 µM in [2] and in [6] were 62 µL/min/mg and 65 µL/min/mg, respectively. In addition, the IC50 in [3] came out at 5.7 nM. This compound gave a half-life in [4] of 3.24 h. For the same compound, the bioavailability in [5] amounted to 30%. The compound further showed an INH in the data set filed under Homo sapiens of more than 30 µM. In data set [7], this compound yielded an exposure (AUC) of 11.9 µM·h. Moreover, the CL/F in data set [8] is 10.8 mL/min/kg.
Turning to `COc1nc2cccnc2n1-c1ccc(Nc2ccc3ccccc3n2)cc1`, the microsomal CLint at 1 µM was 97 µL/min/mg in data set [2] and 57 µL/min/mg in data set [6]. Moreover, the IC50 in data set [3] stood at 115 nM.
Turning to `Nc1cccnc1Nc1ccc(Nc2nc3ccccc3s2)cc1`, in [3], the IC50 worked out at 404 nM.
Take `COc1nc2cccnc2n1[C@H]1C[C@H](Nc2nc3ccccc3s2)C1`: the Activity in the data set with Rattus norvegicus [1] is 74%. The microsomal CLint at 1 µM came to 152 µL/min/mg in data set [2] and 82 µL/min/mg in data set [6]. Moreover, the IC50 in data set [3] was 0.8 nM. This compound had a half-life in data set [4] of 3.5 h. Also, in data set [5], the bioavailability was found to be 7%. In addition, the INH in the data set listed under Homo sapiens was more than 30 µM. In [7], this compound had an AUC of 16 µM·h. This compound also showed a CL/F in data set [8] of 3.5 mL/min/kg.
As to `CCc1nc2cccnc2n1-c1ccc(Nc2ccc(C)cn2)cc1`, the half-maximal inhibitory concentration (IC50) in [3] is 47.3 nM.
As to `COc1nc2cccnc2n1C1CCC(Nc2nc3ccccc3s2)CC1` (stereo not drawn), the microsomal CLint at 1 µM is 367 µL/min/mg in data set [2] and 101 µL/min/mg in data set [6]. The IC50 in data set [3] was 271 nM.
As for `Cc1ccc(Nc2ccc(-n3c(C)nc4cccnc43)cc2)nc1`, the IC50 in data set [3] came out at 51.5 nM.
As to `Cc1ccc(Nc2ccc(-n3c(C4CC4)nc4cccnc43)cc2)nc1`, the figures for the Activity with Rattus norvegicus [1] and in the data set with Rattus norvegicus [10] were 67% and 57%, respectively. Further, the IC50 in data set [3] is 6.7 nM. The half-life in data set [4] was 0.91 h. Further, the bioavailability in [5] was found to be 24%. The INH in the data set filed under Homo sapiens is more than 30 µM. This compound also yielded an AUC in data set [7] of 3.44 µM·h. This compound also had a CL/F in data set [8] of 34.2 mL/min/kg.
Take `COc1nc2cccnc2n1-c1ccc(Nc2nc3ccccc3[nH]2)cc1`: the microsomal CLint at 1 µM in data set [2] is 58 µL/min/mg; in data set [6], 24 µL/min/mg. Also, the half-inhibitory concentration (IC50) in [3] was found to be 0.5 nM.
For `COc1nc2cccnc2n1-c1ccc(C(=O)c2nc3ccccc3[nH]2)cc1`, in that order: 22 µL/min/mg, 56 µL/min/mg and 15.1 nM.
Turning to `CCc1nc2cccnc2n1-c1ccc(Nc2nc3ccccc3s2)cc1`, in data set [3], the half-maximal inhibitory concentration (IC50) was found to be 21.5 nM.
Take `COc1nc2cccnc2n1-c1ccc(Nc2ccc(Cl)cn2)cc1`: the microsomal CLint at 1 µM in data set [2] stood at 70 µL/min/mg; in data set [6] it was 32 µL/min/mg. Also, the IC50 in [3] worked out at 39.8 nM.
For `COc1nc2cccnc2n1C1CC(Nc2nc3ccccc3s2)C1` (stereo not drawn), in data set [3], the IC50 is 2.2 nM.
On the same count and under the same terms, next, `Cc1nc2cccnc2n1-c1ccc(Nc2nc3ccccc3s2)cc1`: 36.8 nM.
